The values below come from publication PMC3641321 (Blood Cancer Journal, 2013).

“And” between values parts separate entries of the source, which are not always exact repeats. Equal values may be shown once. “Also recorded” adds a separate entry of the source. Marks after values point to notes of the source that are not given here.

The subject of data set [1] is Ba/F3 cells expressing JAK2V617F. Briefly: MTS cell proliferation assay, Ba/F3 JAK2V617F. The format is cell-based, murine. The following applies: Mus musculus, BaF3, 72 h, read-out: Cell proliferation assay V617F IC50±s.d. In general terms: Tetrazolium dyes change colour on reduction, which living cells bring about.
For data set [2], the target named is TEL-JAK3 (Homo sapiens, UniProt P41212+P52333). Briefly: AlphaScreen SureFire pSTAT5 assay, Ba/F3 TEL-JAK3. Format: cell-based. (Alpha assays give light when donor and acceptor beads are brought close together.)
Data set [3] concerns the target TEL-JAK1 (Homo sapiens, UniProt P23458+P41212). Briefly: AlphaScreen SureFire pSTAT5 assay, Ba/F3 TEL-JAK1. The format is cell-based.
Data set [4] has as its target T1, JAK2V617F (Homo sapiens, UniProt O60674, V617F). Briefly: AlphaScreen SureFire pSTAT5 assay, Ba/F3-JAK2V617F. The format is cell-based.
Data set [5] concerns the target TEL-JAK2 (Homo sapiens, UniProt O60674+P41212). Briefly: AlphaScreen SureFire pSTAT5 assay, Ba/F3 TEL-JAK2. Format: cell-based.
Data set [6] deals with IL-3-activated wild-type JAK2 (Homo sapiens, UniProt O60674). Briefly: AlphaScreen SureFire pSTAT5 assay, IL-3-stimulated Ba/F3 wild-type JAK2. Format: cell-based.
Chain of IL-3-activated wild-type JAK2 (O60674 whole entry): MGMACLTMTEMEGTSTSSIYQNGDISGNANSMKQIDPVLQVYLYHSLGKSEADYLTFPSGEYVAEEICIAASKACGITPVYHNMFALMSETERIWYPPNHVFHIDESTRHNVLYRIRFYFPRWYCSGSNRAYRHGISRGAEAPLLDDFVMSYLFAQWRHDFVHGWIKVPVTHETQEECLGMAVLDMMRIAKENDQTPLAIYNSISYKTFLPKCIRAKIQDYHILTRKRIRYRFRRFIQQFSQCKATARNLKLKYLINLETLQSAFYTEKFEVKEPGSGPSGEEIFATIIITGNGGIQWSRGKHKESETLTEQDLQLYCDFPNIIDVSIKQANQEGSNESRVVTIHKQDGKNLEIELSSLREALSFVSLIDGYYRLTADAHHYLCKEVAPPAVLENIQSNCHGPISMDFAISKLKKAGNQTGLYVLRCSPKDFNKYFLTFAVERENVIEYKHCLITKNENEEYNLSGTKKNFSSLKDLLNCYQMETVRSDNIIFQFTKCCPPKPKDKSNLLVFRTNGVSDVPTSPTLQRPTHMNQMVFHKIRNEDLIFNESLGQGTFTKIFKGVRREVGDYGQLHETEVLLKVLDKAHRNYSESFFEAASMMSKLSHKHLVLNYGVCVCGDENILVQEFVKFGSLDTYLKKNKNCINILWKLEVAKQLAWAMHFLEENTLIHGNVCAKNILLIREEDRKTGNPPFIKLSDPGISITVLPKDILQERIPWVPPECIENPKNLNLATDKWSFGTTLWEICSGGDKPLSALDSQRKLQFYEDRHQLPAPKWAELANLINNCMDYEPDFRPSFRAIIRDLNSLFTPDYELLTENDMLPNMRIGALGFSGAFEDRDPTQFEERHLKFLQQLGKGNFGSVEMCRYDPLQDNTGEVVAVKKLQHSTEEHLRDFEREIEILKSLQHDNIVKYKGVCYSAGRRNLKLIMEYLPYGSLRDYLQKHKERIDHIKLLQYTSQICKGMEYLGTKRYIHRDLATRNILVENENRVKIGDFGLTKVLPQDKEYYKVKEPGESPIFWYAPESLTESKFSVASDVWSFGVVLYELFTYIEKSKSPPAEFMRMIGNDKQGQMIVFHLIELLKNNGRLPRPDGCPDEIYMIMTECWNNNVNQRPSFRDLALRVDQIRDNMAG
The test system of data set [7] is cytotoxic T-cells, CD3+CD8a+. Briefly: 14-day rat immunotoxicology, flow cytometry. The format is in vivo, Sprague-Dawley rats. To be noted: for Change in cytotoxic T-cells, CD3+CD8a+, peripheral blood / Change in cytotoxic T-cells, CD3+CD8a+, spleen: gavage, Compound 1 15 mg/kg, Compound 2 (LY2784544) 30 mg/kg; for Percentage of T-cytotoxic cells (peripheral blood and splenic): pharmacologically active exposures, result in words. Background: In flow cytometry, cells or beads pass a laser one at a time.

Data set [8] addresses T2, JAK2 (Homo sapiens, UniProt O60674). Briefly: JAK LanthaScreen Kinase Assay. The following applies: Biochemical measurement of JAK inhibition, JAK2 IC50±s.d., Table 1.
Data set [9] concerns the target JAK3/JAK1 heterodimer (Homo sapiens, UniProt P23458+P52333). Briefly: Cellomics pSTAT5 assay, IL-2-stimulated NK-92 cells. Format: cell-based. The gist of the method:
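NK-92 cells were kept overnight in MEM Alpha with 0.3% FBS and 0.3% horse serum, then plated with DMSO or a 10-point 1:3 dilution series (20 to 0.001 μM) for 10 min. IL-2 (0.5 μg/ml) was then added for 20 min. Cells were fixed, stained for pSTAT5 (pY694) with Alexa Fluor 647 and Hoechst, and imaged. IC50 came from a four-parameter logistic fit.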

For data set [10], the target named is T3, JAK3 (Homo sapiens, UniProt P52333).
T3 sequence (P52333 1-1124): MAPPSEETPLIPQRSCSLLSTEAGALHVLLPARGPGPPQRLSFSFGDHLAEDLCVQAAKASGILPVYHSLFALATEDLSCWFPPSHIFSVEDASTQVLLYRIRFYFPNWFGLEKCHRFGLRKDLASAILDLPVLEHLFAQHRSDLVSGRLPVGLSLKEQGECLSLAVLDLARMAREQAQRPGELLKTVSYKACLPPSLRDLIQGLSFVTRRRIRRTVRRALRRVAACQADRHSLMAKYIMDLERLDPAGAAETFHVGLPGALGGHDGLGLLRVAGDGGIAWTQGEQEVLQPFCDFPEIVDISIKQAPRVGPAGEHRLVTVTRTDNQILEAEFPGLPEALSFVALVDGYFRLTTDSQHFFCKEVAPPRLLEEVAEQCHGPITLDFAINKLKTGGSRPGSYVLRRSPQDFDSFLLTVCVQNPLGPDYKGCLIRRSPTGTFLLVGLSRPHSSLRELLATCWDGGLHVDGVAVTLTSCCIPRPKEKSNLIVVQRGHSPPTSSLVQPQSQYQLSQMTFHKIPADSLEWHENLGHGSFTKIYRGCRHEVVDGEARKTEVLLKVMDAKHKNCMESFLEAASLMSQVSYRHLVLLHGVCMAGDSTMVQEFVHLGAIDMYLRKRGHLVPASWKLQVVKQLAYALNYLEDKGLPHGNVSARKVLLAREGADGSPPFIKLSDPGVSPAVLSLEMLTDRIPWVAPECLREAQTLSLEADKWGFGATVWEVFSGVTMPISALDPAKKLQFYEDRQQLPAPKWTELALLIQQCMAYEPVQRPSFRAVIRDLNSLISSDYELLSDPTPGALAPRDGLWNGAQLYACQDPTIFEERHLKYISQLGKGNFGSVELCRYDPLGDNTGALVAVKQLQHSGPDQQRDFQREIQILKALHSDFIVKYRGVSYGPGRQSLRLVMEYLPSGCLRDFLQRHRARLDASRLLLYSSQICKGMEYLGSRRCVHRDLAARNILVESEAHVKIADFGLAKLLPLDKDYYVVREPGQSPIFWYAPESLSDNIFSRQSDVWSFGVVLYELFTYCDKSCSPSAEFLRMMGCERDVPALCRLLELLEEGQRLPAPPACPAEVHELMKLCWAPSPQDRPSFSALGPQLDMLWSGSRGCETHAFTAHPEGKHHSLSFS
Briefly: JAK LanthaScreen Kinase Assay. To be noted: second-tier biochemical / LanthaScreen assay.

Data set [11] has as its system JAK2V617F signaling in Ba/F3-JAK2V617F-GFP ascitic tumor cells. Briefly: In vivo target inhibition, pSTAT5 in mouse ascitic tumor model. Also noted: species or system SCID mice. A digest of the protocol:
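Ascitic tumors were grown in CB17 SCID mice for 7 days after intraperitoneal implantation of 1 × 10^7 Ba/F3-JAK2V617F-GFP cells. A single oral gavage dose (2.5–80.0 mg/kg, six animals/group) was given and tumor cells were collected 30 min later. For time courses, 20, 40 or 80 mg/kg was given with collection at 0.25–6.0 h. Cells were fixed, stained 2 h for pSTAT5 (pY694), and analysed by flow cytometry. Statistics used ANOVA with Dunnett's test and a four-parameter logistic fit.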

Data set [12] deals with Ba/F3-JAK2V617F-GFP tumor burden. Briefly: 14-day in vivo efficacy, JAK2V617F-induced mouse MPN model. Set-up: species or system SCID mice. A digest of the protocol:
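SCID mice received 1 × 10^7 Ba/F3-JAK2V617F-GFP cells intravenously (six mice/group). Twice-daily oral gavage at 2.5–80.0 mg/kg started 7 days after infusion and ran 14 days. Endpoints were complete blood counts from cardiac puncture, spleen weight, and FACS of splenocytes for total number and percentage of GFP-positive cells. Dunnett's test at α=0.05.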

Data set [13] concerns the target JAK2 H538Q (Homo sapiens, UniProt O60674, H538Q). Briefly: Western blot pSTAT5, HEK293T JAK2 H538Q. To be noted: HEK293 cells expressing JAK2 H538Q, 1 h. Format: cell-based.
A short description of data set [14]: 14-day rat pilot toxicology study. The format is in vivo. To be noted: 30, 60, or 100 mg/kg.
In data set [15] the test system is Ba/F3-JAK2V617F-GFP tumor cells, erythroid progenitors, peripheral blood counts. Briefly: 8-day mouse hematologic disease model, hematopoiesis. The format is in vivo, SCID mice. To be noted: result in words. A digest of the protocol: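 This was an 8-day version of the intravenous Ba/F3-JAK2V617F-GFP SCID mouse model. Dosing at 5, 20, 40 or 80 mg/kg began one day before tumor cell infusion and continued twice daily for 8 days. Splenocytes were analysed by FACS for GFP-positive tumor cells and for erythroid progenitors stained with Ter119-APC and CD71-PE, with 7-AAD excluding nonviable cells. Peripheral blood counts were also taken.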

Data set [16] relates to Ba/F3 cells expressing JAK2V617F. Briefly: Caspase-Glo 3/7 apoptosis assay. The format is cell-based, murine. To be noted: Mus musculus, BaF3, 18 h, read-out: Induction of apoptosis EC50 (Caspase3/7-glo).
Data set [17] concerns the target T2, JAK2. Briefly: Cellomics pSTAT5 assay, EPO-stimulated TF-1 cells. The format is cell-based. The gist of the method: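 TF-1 cells were starved overnight in RPMI with 0.6% FBS, then plated at 2 × 10^5 cells/well with DMSO or a 10-point 1:3 dilution series (20 to 0.001 μM). After 10 min, erythropoietin (1.6 units/ml) was added for 20 min. Cells were fixed, stained with anti-pSTAT5 (pY694) Alexa Fluor 647 and Hoechst, and imaged. IC50 came from a four-parameter logistic fit.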

Data set [18] concerns the target T1, JAK2V617F. Briefly: Western blot pSTAT5, Ba/F3 JAK2V617F. The format is cell-based. To be noted: 50 nM–20 μM, 2 h.
In data set [19] the target is JAK2Y931C (Homo sapiens, UniProt O60674, Y931C). Briefly: Western blot pSTAT5, HEK293T JAK2Y931C. The following applies: HEK293 cells expressing JAK2Y931C, 1 h. Format: cell-based.
Chain of JAK2Y931C (O60674 whole entry Y931C): as the sequence (O60674 whole entry) above, with Y931C counted along it
In data set [20] the target is T1, JAK2V617F. Briefly: Western blot pSTAT5, HEK293T JAK2V617F. The following applies: HEK293 cells expressing JAK2V617F, 1 h. The format is cell-based.
The target of data set [21] is JAK2 R564Q (Homo sapiens, UniProt O60674, R564Q). Briefly: Western blot pSTAT5, HEK293T JAK2 R564Q. The format is cell-based. To be noted: HEK293 cells expressing JAK2 R564Q, 1 h.
Chain of JAK2 R564Q (O60674 whole entry R564Q): as the sequence (O60674 whole entry) above, with R564Q counted along it
The target of data set [22] is wild-type JAK2 (Homo sapiens, UniProt O60674). Briefly: Western blot pSTAT5, IL-3-stimulated Ba/F3 wild-type JAK2. The following applies: Ba/F3 wild-type JAK2, 50 and 200 nM. The format is cell-based.
Chain of wild-type JAK2 (O60674 whole entry): as the sequence (O60674 whole entry) above

T1 sequence (O60674 whole entry V617F): as the sequence (O60674 whole entry) above, with V617F counted along it
T2 sequence (O60674 whole entry): as the sequence (O60674 whole entry) above
Chain of JAK3/JAK1 heterodimer (P23458 whole entry, one chain of several): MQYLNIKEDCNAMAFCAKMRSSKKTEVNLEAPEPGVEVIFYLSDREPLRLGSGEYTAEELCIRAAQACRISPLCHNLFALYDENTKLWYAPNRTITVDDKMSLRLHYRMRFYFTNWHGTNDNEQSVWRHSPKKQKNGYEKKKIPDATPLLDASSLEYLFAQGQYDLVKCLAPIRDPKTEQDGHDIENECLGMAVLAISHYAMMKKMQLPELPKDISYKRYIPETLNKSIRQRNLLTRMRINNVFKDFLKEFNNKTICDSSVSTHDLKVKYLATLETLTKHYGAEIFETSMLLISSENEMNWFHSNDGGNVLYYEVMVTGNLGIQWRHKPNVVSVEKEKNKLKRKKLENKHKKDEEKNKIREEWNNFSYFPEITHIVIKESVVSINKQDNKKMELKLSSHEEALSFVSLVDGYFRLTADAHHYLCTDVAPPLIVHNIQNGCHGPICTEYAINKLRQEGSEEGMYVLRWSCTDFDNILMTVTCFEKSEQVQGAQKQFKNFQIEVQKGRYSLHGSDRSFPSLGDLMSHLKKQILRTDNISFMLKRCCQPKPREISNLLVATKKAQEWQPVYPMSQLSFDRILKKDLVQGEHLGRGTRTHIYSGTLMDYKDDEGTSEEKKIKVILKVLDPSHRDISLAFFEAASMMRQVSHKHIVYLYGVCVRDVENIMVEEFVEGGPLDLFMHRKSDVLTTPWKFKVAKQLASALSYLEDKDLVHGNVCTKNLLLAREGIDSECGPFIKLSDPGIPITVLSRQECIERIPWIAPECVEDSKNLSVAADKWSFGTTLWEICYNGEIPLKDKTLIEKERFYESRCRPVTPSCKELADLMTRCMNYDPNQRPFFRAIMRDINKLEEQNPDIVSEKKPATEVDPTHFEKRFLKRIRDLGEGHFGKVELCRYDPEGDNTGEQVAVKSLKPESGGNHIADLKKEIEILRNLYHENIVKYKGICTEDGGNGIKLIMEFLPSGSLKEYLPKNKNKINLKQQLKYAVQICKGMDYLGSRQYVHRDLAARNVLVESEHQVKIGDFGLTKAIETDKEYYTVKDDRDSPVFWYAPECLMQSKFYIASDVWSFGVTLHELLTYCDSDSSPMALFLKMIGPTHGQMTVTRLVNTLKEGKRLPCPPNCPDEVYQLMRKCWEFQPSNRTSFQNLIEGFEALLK
Chain of JAK3/JAK1 heterodimer (P14784 27-551 partner, one chain of several): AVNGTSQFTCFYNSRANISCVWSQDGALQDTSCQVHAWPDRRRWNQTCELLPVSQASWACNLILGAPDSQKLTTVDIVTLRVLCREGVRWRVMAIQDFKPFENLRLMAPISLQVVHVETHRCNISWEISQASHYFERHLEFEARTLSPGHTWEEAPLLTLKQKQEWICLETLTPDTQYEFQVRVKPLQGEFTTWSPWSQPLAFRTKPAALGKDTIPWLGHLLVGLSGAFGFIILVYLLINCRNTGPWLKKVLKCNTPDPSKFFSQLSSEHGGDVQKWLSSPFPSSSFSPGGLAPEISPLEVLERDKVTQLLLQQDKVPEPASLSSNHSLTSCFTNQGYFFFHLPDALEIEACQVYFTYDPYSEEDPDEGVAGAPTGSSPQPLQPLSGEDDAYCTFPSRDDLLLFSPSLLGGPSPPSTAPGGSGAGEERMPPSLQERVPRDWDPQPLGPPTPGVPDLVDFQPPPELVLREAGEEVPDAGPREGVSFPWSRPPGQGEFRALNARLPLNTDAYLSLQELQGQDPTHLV
Chain of JAK3/JAK1 heterodimer (P31785 23-369 partner, one chain of several): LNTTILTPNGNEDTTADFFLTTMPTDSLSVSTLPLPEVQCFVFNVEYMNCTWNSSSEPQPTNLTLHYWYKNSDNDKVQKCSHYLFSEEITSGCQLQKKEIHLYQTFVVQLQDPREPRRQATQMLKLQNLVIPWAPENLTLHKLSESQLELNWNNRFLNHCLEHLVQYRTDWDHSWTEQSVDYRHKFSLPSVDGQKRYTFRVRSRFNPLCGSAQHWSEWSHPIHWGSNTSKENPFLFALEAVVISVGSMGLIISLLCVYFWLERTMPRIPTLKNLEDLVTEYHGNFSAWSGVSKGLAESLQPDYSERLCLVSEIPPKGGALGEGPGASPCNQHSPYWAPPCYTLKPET
Chain of TEL-JAK1 (P23458 875-1154 limits assumed, one chain of several): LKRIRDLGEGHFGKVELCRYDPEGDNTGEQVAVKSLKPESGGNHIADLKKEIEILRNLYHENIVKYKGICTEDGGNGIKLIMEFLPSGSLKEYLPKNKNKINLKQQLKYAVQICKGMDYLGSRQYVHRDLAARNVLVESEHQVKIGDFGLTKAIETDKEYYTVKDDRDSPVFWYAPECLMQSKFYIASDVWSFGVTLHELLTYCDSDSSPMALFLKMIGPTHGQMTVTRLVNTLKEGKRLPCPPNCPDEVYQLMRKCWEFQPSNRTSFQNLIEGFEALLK
Chain of TEL-JAK2 (O60674 840-1132 limits assumed, one chain of several): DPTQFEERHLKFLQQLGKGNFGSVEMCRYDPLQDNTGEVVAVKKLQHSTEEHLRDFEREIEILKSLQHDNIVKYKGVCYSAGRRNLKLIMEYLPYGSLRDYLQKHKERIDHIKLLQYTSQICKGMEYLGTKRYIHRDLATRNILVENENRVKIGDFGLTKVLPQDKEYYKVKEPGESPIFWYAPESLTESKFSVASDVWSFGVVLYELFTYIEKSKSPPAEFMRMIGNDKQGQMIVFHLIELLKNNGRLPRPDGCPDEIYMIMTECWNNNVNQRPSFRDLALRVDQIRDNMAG
Chain of JAK2 H538Q (O60674 whole entry H538Q): as the sequence (O60674 whole entry) above, with H538Q counted along it

Take `Cc1cc(Nc2nc(N[C@@H](C)c3ncc(F)cn3)ncc2Cl)n[nH]1` [AZD1480, reference compound]: the IC50 was 43 ± 1 nM in [1]; 2550 ± 345 nM in [2]; 663 ± 74 nM in [3]; 19 ± 13 nM in data set [4]; 139 ± 47 nM in data set [5]; 181 ± 132 nM in data set [6].
Turning to `Cc1cc(Nc2ccc3ncn([C@@H]4CCc5ccc(F)cc54)c3n2)[nH]n1.Cl.Cl` [Compound 1, 3-[(1R)-6-fluoro-2,3-dihydro-1H-inden-1-yl]-N-(3-methyl-1H-pyrazol-5-yl)-3H-imidazo[4,5-b]pyridin-5-amine dihydrochloride], in [7], the “Change in cytotoxic T-cells, CD3+CD8a+, peripheral blood” value is −39 (P<0.05) %; the “Change in cytotoxic T-cells, CD3+CD8a+, spleen” value was −42 (P<0.05) ^d %; the “Percentage of T-cytotoxic cells (peripheral blood and splenic)” value was “statistically significant decrease”. The IC50 in data set [8] worked out at 2 nM. For the same molecule, the IC50 in data set [9] was found to be 228 ± 76 nM. Moreover, the “Selectivity for JAK2 over JAK3, biochemical” value in [10] is recorded as “fourfold”.
As for `Cc1cc(Nc2cc(CN3CCOCC3)c3nc(C)c(Cc4ccc(Cl)cc4F)n3n2)n[nH]1` [LY2784544, 3-(4-chloro-2-fluorobenzyl)-2-methyl-N-(5-methyl-1H-pyrazol-3-yl)-8-(morpholinomethyl)imidazo[1,2-b]pyridazin-6-amine], the “TEC50, plasma concentration to inhibit 50% of STAT5 phosphorylation” value in data set [11] (30 min after oral dosing) was 699.0 ng/ml and 1.49 μM. The “Duration of statistically significant inhibition of STAT5 phosphorylation” value in data set [11] (single 40 mg/kg oral dose) was “at least 2 h”; in data set [11] (single 80 mg/kg oral dose), “at least 6 h”. The “TED50, dose to inhibit 50% of STAT5 phosphorylation” value in data set [11] (single oral dose, 30 min after dosing, ascitic tumor cells) amounted to 12.7 mg/kg. The Spleen mass reduction result in data set [12] (20 mg/kg BID, 14 days) is given as “about 20%”. Also, the “Decrease in GFP-positive Ba/F3-JAK2V617F cells” value in [12] (20 mg/kg BID, 14 days, spleen) was about 50%. Moreover, in [12] (20, 40 or 80 mg/kg, BID), the “Reduction of the number of Ba/F3 cells expressing JAK2V617F” value is listed as at least 50%. Further, the “TED50 for tumor burden reduction” value in [12] (oral, twice daily, 14 days, Ba/F3-JAK2V617F-GFP cells in spleen) is 13.7 mg/kg. Besides, the “Inhibition of STAT5 phosphorylation, western blot” value is reported as “effectively inhibited” in data set [13]; “potently inhibited” in data set [18]; “much less potency” in data set [19]; “effectively inhibited” in [20]; “effectively inhibited” in [21]. The “Change in cytotoxic T-cells, CD3+CD8a+, peripheral blood” value in data set [7] was “No change”. Besides, in [7], the “Change in cytotoxic T-cells, CD3+CD8a+, spleen” value is on record as “No change”. In [7], the “Percentage of T-cytotoxic cells (peripheral blood and splenic)” value is “did not decrease”. Besides, the “Gastric- and intestine-related toxicity” value in [14] is “No gastric- and intestine-related toxicity was observed”. Moreover, the IC50 in [1] came to 55 ± 4 nM; in data set [2], 4740 ± 738 nM; in [9] it was 942 ± 255 nM; in data set [3], 2900 ± 486 nM; in data set [17], 45 ± 19 nM; in data set [5] it was 191 ± 36 nM. Also, in data set [15] (40 mg/kg (P=8 × 10^−4) and 80 mg/kg (P=8 × 10^−7) BID, 8 days), the “Percentage of Ba/F3-JAK2V617F-GFP-positive cells in spleen” value is “significantly reduced”. Further, the “Effect on erythroid progenitor (CD71+/Ter119+) cells” value in data set [15] (5–80 mg/kg BID, 8 days) is “no effect; also recorded: did not affect”. For the same molecule, the “Effect on peripheral blood reticulocytes” value in data set [15] (5–80 mg/kg BID, 8 days) is recorded as “no effect; also recorded: did not reduce”. In data set [15], the Effect on platelets result is given as “no effect”. In data set [16], the EC50 came to 113 ± 0.023 nM. The “Inhibition of IL-3-stimulated STAT5 phosphorylation, western blot” value in data set [22] is on record as “marginal inhibition”.
